Measurements from PMC8594913 (Nature cancer, 2021).

How the values were obtained:
[1] = system: MV4–11 human systemic AML model; assay: Disseminated MV4–11 AML model, survival; format: in vivo, mouse; details: 30 d of dosing
[2] = system: AML cells (MV4–11, GDM-1, SKM-1); assay: Western blotting; format: cell-based, human
Outline: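 Cells plated in 15-cm dishes 24 h before treatment with 0.1% DMSO or compound (6-point, fivefold serial dilution); GDM-1 cells were treated 2 d at 3.2–10,000 nM. Blots probed with IRDye secondary antibodies and imaged on a LI-COR Odyssey. Total H2AX (and vinculin for GDM-1) served as loading controls.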

[3] = system: SKM-1 xenograft; assay: Subcutaneous SKM-1 xenograft; format: in vivo, mouse
[4] = system: 51 hematologic cancer cell lines; assay: 6-d proliferation, panel of 51 hematologic cancer cell lines; format: cell-based, human
Outline: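 6-d proliferation run by Horizon Discovery on its 2D OncoSignature panel. Compound given as a 10-point, threefold serial dilution, in triplicate. Growth-death index (GDI) runs from −100 (complete cell death) to 100 (no inhibition). Growth IC50 (gIC50) and GDI are reported per line.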

[5] = system: MV4–11 cells; assay: Cell growth–death assay, MV4–11; format: cell-based, human
[6] = Peripheral blood cell counts, SKM-1 study; format: in vivo, mouse
Outline: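 SKM-1 xenograft mice. Compound given s.c. twice daily in 10% captisol (pH 4.5–5); reference agent i.p. three times weekly; both at 10 ml kg⁻¹. Blood counts taken at end of dosing (day 28) and after 27 d recovery (day 55), n = 5 per group. One-way ANOVA with Dunnett's test, adjusted P; log₁₀-transformed where variances were unequal.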

[7] = system: MV4–11 xenograft; assay: Subcutaneous MV4–11 xenograft; format: in vivo, mouse
[8] = system: MV4–11 cells; assay: Global DNA methylation; format: cell-based, human; details: MV4–11, day 4
Outline: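 MV4–11 cells plated in 10-cm dishes 24 h before treatment with 0.1% DMSO or compound (8-point, threefold serial dilution). Global 5-methylcytosine was measured, and treated values were normalized to vehicle control.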

[9] = system: Gla1; assay: Gla1 counter screen; format: biochemical; details: read-out: Gla1 IC50; n = 40
[10] = molecular target: T1, DNMT1 (Homo sapiens, UniProt P26358); assay: Reversibility by rapid dilution; format: biochemical; details: 100-fold rapid dilution
Outline: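 DNMT1 preincubated 20 min with compound, then the complex was diluted 100-fold by adding substrates. Activity recovery was followed over 70 min by quenching at time points after dilution. Data were fit to a fixed steady-state velocity equation.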

[11] = Compound stability in media without or with cells; format: physicochemical; details: 1,000 nM, media without or with MV4–11 cells, 37 °C
Outline: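 MV4–11 cells, or media alone, plated 24 h before adding compound (100 or 1000 nM) and incubated at 37 °C. Remaining compound was quantified by LC-MS/MS.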

[12] = system: hemi-methylated hairpin oligonucleotide; assay: DNA binding assay
Outline: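 Differential scanning fluorimetry on hemi-methylated hairpin oligonucleotide (200 nM) with 100 μM compound or DMSO. Ramp 25–95 °C at 1 °C min⁻¹, fluorescence read after each step. n = 2 biologically independent experiments, two technical replicates each.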

[13] = Mouse pharmacokinetics; format: in vivo; details: mice
Outline: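 Naive mice, 3 per group, each given a single dose: 2 mg kg⁻¹ i.v. (male CD-1), 2 mg kg⁻¹ s.c. (male C57/BL6) or 30 mg kg⁻¹ s.c. (female Nu/Nu). Composite blood samples were taken over 24 h and measured by HPLC–MS/MS. Parameters came from noncompartmental analysis of mean blood concentration–time profiles; AUC by linear trapezoidal rule.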

[14] = molecular target: kinases (n = 369); assay: Kinase selectivity panel; format: biochemical; details: read-out: IC50 values, kinase panel, panel tested at 10 μM
Outline: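 Kinase panel run at Reaction Biology with HotSpot technology, compound at a single concentration of 10 μM. PIM1, PKD2/PRKD2 and DYRK2 were run in IC50 format (10-point, threefold serial dilution).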

[15] = molecular target: Murine DNMT1 (731–1602) (Mus musculus, UniProt P13864); assay: Investigation of covalent adduct; format: binding; details: 25 μM, 20 h, hemi-methylated DNA
Outline: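 Murine DNMT1 (731–1602, 5.6 μM) incubated 20 h with 14-mer hemi-methylated DNA duplex (25 μM), with or without compound (25 μM). Buffer: 20 mM Tris pH 7.5, 50 mM NaCl, 5 mM DTT, 20% glycerol, 2.5% DMSO. Aliquots diluted fivefold in 0.05% TFA/0.1% formic acid; 20 pmol protein analysed by intact-mass TOF LC–MS for adducts.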

[16] = molecular target: other methyltransferases (n = 34); assay: Methyltransferase selectivity panel; format: biochemical; details: read-out: IC50 values, methyltransferase panel
Outline: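 Methyltransferase panel run at Reaction Biology with HotSpot technology in IC50 format (10-point, threefold serial dilution).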

[17] = system: H1507Y mutant DNMT1; assay: Radioactive SPA, H1507Y DNMT1; format: biochemical, human
[18] = mouse, in vivo, sc
[19] = molecular target: DNMT1 in HepG2 cells (Homo sapiens, UniProt P26358); assay: Cellular thermal shift assay; format: cell-based; details: HepG2, 90 min
[20] = system: SKM-1 tumors; assay: Pharmacodynamics in SKM-1 tumors; format: in vivo, mouse; details: SKM-1, 45 mg kg^−1, 8 d of dosing
Outline: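 SKM-1 subcutaneous xenografts in NOD-scid mice, 3 per group (24 total). Compound given s.c. twice daily in 10% captisol (pH 4.5–5) at 10 ml kg⁻¹. Tumors and blood collected 6 h after the last dose on day 8.5. Tumors assayed for global 5-methylcytosine; blood drug levels by HPLC–MS/MS after acetonitrile precipitation.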

[21] = molecular target: T1, DNMT1; assay: Radioactive SPA, DNMT1, 40-mer hemi-methylated DNA; format: biochemical; details: read-out: DNMT1 IC50
[22] = system: bacterial M.SssI CpG DNMT; details: cited from earlier work
[23] = system: DNMT3A; details: cited from earlier work
[24] = system: DNMT1; details: cited from earlier work
[25] = molecular target: DNMT1 (729-1600) (human, UniProt P26358 729-1600); assay: X-ray crystallography
Sequence of DNMT1 (729-1600) (P26358 729-1600): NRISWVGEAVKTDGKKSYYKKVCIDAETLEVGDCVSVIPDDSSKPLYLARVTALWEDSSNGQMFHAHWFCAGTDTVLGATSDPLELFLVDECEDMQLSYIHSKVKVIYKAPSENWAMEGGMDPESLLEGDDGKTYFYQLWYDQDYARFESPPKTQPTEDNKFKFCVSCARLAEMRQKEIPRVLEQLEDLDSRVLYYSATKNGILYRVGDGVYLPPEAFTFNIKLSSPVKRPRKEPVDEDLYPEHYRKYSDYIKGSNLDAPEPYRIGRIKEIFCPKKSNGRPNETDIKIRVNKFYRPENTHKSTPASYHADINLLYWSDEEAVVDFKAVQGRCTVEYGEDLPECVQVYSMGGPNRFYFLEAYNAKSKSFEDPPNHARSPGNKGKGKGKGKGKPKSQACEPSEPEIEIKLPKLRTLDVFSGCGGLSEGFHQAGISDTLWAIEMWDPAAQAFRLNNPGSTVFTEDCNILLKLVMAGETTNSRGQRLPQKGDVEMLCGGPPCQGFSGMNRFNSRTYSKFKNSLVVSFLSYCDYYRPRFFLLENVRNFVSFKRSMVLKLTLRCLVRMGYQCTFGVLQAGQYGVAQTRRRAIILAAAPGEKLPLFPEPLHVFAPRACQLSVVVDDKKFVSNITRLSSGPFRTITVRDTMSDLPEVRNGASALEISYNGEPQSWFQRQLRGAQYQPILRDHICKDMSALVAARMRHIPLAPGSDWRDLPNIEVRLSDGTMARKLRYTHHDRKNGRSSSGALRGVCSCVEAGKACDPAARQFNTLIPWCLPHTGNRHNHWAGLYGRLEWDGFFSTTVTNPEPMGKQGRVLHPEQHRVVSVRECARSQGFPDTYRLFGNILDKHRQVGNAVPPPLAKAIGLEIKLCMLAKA

T1 sequence (P26358 whole entry): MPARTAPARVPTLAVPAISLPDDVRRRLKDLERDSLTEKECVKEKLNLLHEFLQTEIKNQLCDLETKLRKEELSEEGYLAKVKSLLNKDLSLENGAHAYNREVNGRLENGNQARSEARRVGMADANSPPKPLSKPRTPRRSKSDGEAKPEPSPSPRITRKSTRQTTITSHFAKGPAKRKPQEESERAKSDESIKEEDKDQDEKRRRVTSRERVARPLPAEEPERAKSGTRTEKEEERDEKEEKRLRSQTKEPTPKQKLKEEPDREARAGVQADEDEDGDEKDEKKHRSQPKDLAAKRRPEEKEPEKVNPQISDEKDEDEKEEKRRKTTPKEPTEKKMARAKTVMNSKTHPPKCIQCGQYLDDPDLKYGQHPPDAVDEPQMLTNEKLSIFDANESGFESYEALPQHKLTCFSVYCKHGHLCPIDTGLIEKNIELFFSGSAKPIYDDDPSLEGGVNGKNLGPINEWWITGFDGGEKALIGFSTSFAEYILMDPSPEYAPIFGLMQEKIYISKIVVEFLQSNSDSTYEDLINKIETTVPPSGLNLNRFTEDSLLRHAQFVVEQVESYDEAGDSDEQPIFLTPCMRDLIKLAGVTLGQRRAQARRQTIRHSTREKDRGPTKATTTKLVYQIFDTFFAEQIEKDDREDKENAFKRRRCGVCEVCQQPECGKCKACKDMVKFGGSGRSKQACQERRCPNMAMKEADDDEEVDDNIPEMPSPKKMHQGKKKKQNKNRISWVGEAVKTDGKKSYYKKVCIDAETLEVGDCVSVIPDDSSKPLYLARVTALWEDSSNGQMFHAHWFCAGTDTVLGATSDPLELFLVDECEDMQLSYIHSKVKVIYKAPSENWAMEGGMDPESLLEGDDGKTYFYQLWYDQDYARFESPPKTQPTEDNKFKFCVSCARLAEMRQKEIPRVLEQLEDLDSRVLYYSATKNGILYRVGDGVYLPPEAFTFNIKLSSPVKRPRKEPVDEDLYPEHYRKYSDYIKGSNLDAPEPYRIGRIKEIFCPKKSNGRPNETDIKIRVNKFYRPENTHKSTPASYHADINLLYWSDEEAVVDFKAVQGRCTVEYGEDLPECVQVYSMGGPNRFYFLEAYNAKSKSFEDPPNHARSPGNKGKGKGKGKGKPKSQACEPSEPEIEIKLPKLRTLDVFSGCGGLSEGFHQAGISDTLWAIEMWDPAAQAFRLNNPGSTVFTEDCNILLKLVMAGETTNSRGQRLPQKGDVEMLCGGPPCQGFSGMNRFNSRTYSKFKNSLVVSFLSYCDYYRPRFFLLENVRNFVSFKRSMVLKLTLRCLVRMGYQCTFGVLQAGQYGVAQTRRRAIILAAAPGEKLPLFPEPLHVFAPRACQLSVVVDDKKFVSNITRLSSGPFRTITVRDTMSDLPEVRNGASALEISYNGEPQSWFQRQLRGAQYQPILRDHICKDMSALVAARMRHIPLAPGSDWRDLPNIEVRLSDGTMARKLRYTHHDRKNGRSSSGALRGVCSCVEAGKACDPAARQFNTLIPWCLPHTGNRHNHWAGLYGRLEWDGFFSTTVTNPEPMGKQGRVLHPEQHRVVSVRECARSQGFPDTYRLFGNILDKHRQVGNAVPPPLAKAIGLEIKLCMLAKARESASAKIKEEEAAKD
Sequence of DNMT1 in HepG2 cells (P26358 whole entry): as above
Sequence of Murine DNMT1 (731–1602) (P13864 731-1602): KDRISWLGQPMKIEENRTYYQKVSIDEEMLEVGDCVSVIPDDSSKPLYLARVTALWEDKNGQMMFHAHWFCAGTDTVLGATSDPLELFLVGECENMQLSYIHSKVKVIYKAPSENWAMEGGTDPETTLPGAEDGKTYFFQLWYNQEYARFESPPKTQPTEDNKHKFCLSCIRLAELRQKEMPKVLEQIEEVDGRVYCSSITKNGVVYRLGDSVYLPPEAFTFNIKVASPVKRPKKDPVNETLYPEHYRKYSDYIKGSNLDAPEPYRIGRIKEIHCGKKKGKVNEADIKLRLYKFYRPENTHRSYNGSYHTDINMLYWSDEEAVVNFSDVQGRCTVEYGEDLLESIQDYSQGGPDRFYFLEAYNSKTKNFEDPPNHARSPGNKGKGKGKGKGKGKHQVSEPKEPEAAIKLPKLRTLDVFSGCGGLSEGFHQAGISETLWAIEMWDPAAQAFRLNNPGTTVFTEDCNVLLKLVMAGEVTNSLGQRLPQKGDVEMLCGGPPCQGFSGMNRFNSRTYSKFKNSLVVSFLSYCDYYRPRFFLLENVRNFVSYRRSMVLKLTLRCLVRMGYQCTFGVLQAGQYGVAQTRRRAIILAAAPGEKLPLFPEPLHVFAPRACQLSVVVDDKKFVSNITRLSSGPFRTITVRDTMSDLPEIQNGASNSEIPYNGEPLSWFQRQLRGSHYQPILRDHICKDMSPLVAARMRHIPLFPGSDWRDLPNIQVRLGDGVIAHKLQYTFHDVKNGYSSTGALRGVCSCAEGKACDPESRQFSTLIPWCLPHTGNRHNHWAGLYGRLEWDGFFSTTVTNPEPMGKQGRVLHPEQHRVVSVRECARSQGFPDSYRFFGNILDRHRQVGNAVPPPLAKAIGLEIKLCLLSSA

In the case of `Nc1ncn([C@H]2C[C@H](O)[C@@H](CO)O2)c(=O)n1` [DAC, decitabine, reference compound], the “survival benefit over vehicle” value [1] is reported as 13 days, the “lowest dose with accumulation of γH2AX (DNA damage)” value [2] is reported as 16 nM and the “tumor growth inhibition relative to vehicle” value ([3]; SKM-1, intraperitoneal three times weekly, not statistically significant) is reported as 18%. For the same molecule, the “cell lines with negative growth–death index (GDI)” value ([4]; day 6) was 80%, the “onset of cell death (negative GDI)” value ([5]; MV4–11) was 2 days and the “neutrophils, red blood cells, platelets” value ([6]; day 28, DAC intraperitoneal three times weekly) was “statistically significant decreases”. For the same molecule, the “tumor growth inhibition relative to vehicle” value ([7]; MV4–11, intraperitoneal three times weekly, not statistically significant) was 57% and the “concentration above which DNA hypomethylation and gene activation diminish” value [8] was “above 350 nM”.

With `CCc1c(C#N)c(SC(C(N)=O)c2ccccc2)nc(N(C)C)c1C#N` (stereo not drawn) [GSK3484862] the IC50 [9] was greater than 50000 nM, the “reversibility of DNMT1 inhibition” value [10] was “rapidly reversible inhibition” and the chemical stability [11] was “chemically stable”. For the same molecule, the “nonspecific DNA binding” value ([12]; 100 μM compound) was “did not bind DNA nonspecifically” and the “Tm of hemi-methylated hairpin oligonucleotide” value ([12]; with DMSO or 100 μM compound) was 77.5 °C.

With `CCc1c(C#N)c(SC(C(N)=O)c2ccccc2)nc(N2CCC(N)CC2)c1C#N` (stereo not drawn) [GSK3685032] the blood half-life [13] was greater than 1.8 h, the clearance [13] was “low clearance” and the volume of distribution [13] was “moderate volume of distribution”. The IC50 [14] was greater than 10000 nM, the “mice surviving nearly 7 weeks after dosing ended” value [1] was 50% and the “survival benefit over vehicle” value [1] was greater than 43 days. For the same molecule, the “covalent binding to DNMT1” value [15] was “noncovalent”, the IC50 [16] was greater than 10000 nM and the “effects on DNMT3A, DNMT3B or γH2AX” value [2] was “no immediate effects”. The “reduction in inhibition of H1507Y mutant versus wild-type DNMT1” value [17] was greater than 350 fold, the “dose giving clear tumor regression” value ([3]; SKM-1, subcutaneous twice daily) was no less than 30 mg/kg and the “animals maintaining tumor volumes ≤200 mm^3 while off drug” value ([3]; SKM-1, ≥30 mg kg^−1, 4-week observation after dosing) was no less than 60%. For the same molecule, the IC50 ([4]; read-out: median growth IC50 (gIC50), day 6, median of panel) was 640 nM, the “onset of growth inhibition” value ([5]; AML lines, 6 d time course) was no less than 3 days and the “neutrophils, red blood cells, platelets” value ([6]; day 28, 1 or 5 mg kg^−1) was “no statistically significant changes”. The well tolerated dose [18] was “at least 45 mg kg^−1”, the “cellular target engagement (DNMT1 thermal stabilization)” value [19] was “stabilization of DNMT1” and the “maximal loss of DNA methylation in tumors” value [20] was 46%. For the same molecule, the “dose giving clear tumor regression” value ([7]; MV4–11, subcutaneous twice daily) was no less than 30 mg/kg, the “animals maintaining tumor volumes ≤200 mm^3 while off drug” value ([7]; MV4–11, ≥30 mg kg^−1, 4-week observation after dosing) was no less than 60% and the “additional loss of global DNA methylation versus DAC” value [8] was 13%. The “maximal response, loss of global DNA methylation” value [8] was 83%.

Molecule `CCc1c(C#N)c(SCc2ccc(N(C)S(C)(=O)=O)cc2)nc(N(C)CCNC)c1C#N` [GSK3830052] has an IC50 [21] of 110 ± 20 nM.

For `O=C(O)C(Cc1c[nH]c2ccccc12)N1C(=O)c2ccccc2C1=O` (stereo not drawn) [RG-108], the IC50 [22] is given as 12 nM.

In the case of `Nc1ncnc2c1ncn2[C@@H]1O[C@H](CSCC[C@H](N)C(=O)O)[C@@H](O)[C@H]1O` [SAH, S-adenosyl-L-homocysteine, reference compound], the “reduction in inhibition of H1507Y mutant versus wild-type DNMT1” value [17] is reported as “not observed”.

In the case of `Cc1cc(Nc2ccc(NC(=O)c3ccc(Nc4ccnc5ccccc45)cc3)cc2)nc(N)n1` [SGI-1027], the “activity against DNMT3A” value [23] is listed as “low μM activity”, the cell growth ([5]; MV4–11, day 6) is listed as “inhibited cell growth” and the “activity against DNMT1” value [24] is listed as “low μM activity”.

B1: 12-bp hemi-methylated DNA with zebularine (dsDNA)
DNA 1: GAGGCCGCCTGC
DNA 2: GCAGGCGGCCTC
modifications: strand 1 C6 = 5-methylcytosine (M); strand 2 C6 = zebularine (Z, in place of target cytidine)
B1: binds [25].
